The source of these data is ChEMBL document CHEMBL4028836, “Optimization of M4 positive allosteric modulators (PAMs): The discovery of VU0476406, a non-human primate in vivo tool compound for translational pharmacology” (Bioorg Med Chem Lett, 2017).

Bounds are passed on as bounds.

In one data set the target is T1, Cytochrome P450 1A2 (Homo sapiens, UniProt P05177).
T1 sequence (P05177 whole entry): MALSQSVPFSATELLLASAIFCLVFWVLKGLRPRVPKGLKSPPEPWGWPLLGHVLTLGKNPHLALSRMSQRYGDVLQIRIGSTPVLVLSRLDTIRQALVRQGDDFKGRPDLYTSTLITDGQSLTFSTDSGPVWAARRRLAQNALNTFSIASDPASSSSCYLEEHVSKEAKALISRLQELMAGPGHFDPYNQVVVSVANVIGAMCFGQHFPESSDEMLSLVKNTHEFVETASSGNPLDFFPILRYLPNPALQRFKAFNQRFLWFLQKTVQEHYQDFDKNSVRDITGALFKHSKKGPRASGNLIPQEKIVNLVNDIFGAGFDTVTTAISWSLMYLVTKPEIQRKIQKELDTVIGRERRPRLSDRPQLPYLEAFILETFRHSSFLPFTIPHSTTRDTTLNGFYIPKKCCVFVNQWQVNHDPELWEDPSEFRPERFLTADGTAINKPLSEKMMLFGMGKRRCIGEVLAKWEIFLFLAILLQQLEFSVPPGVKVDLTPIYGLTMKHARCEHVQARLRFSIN
In words: Inhibition of CYP1A2 (unknown origin). It is filed as ADME.

The target of data set [1] is Muscarinic acetylcholine receptor M4 (Rattus norvegicus, UniProt P08485). In words: Positive allosteric modulation of rat M4 receptor assessed as increase in acetylcholine-induced calcium mobilization. It is filed as functional. Summed up: (§1)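 M4 PAM concentration-response curves measured by calcium mobilization at the stated species' receptor. Potency reported as EC50/pEC50 and efficacy as % of acetylcholine maximum.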
Chain of Muscarinic acetylcholine receptor M4 (P08485 whole entry): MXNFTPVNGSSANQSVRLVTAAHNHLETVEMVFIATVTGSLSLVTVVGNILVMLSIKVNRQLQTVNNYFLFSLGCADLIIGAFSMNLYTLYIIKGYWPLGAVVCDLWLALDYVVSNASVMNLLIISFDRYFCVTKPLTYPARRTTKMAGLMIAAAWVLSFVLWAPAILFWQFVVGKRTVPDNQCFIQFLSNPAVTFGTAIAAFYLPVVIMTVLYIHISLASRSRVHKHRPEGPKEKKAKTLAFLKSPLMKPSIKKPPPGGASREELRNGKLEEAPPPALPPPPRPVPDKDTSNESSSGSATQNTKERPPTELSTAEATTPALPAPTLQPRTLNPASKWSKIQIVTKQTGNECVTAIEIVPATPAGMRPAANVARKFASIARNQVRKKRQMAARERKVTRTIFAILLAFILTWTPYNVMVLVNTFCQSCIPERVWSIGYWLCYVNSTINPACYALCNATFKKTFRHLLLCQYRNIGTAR
For orientation: A change in cytosolic calcium serves as a functional read-out for many receptors and channels.

Data set [2] can be described thus: Positive allosteric modulation of dog M4 receptor assessed as increase in acetylcholine-induced calcium mobilization. Also noted: species or system Canis lupus familiaris. The essentials: as §1
Data set [3] deals with Muscarinic acetylcholine receptor M2 (Homo sapiens, UniProt P08172). In words: Activity at human M2 receptor.
Chain of Muscarinic acetylcholine receptor M2 (P08172 whole entry): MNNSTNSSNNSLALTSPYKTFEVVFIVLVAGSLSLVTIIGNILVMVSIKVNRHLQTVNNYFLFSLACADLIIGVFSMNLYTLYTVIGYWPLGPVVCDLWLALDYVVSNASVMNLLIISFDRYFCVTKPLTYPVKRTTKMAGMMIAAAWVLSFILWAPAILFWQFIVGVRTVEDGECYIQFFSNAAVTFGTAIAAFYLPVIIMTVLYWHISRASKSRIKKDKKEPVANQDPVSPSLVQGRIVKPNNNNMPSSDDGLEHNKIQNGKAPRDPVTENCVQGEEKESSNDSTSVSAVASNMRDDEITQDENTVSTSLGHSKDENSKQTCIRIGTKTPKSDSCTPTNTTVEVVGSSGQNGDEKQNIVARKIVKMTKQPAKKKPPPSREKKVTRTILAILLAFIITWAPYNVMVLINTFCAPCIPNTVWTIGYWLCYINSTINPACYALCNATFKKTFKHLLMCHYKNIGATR
The target in data set [4] is Muscarinic acetylcholine receptor M3 (Homo sapiens, UniProt P20309). Description: Activity at human M3 receptor.
Chain of Muscarinic acetylcholine receptor M3 (Homo sapiens, UniProt P20309) (P20309 whole entry): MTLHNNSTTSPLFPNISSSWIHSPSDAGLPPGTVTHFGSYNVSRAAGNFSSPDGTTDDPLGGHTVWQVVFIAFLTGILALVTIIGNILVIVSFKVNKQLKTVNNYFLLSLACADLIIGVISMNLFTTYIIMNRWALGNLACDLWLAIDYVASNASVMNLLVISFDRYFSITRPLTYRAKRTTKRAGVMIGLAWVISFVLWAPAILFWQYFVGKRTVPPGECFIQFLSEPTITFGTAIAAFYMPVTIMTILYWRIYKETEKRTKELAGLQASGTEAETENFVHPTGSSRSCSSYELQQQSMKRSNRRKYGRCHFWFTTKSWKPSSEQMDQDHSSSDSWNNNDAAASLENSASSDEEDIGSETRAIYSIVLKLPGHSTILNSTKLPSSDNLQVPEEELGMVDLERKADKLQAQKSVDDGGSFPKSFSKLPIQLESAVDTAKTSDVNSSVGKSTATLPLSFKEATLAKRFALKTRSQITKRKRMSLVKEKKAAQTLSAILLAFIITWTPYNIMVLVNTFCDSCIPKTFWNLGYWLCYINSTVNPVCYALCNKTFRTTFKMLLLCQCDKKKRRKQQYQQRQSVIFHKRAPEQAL
Data set [5] concerns the target Muscarinic acetylcholine receptor M3 (Rattus norvegicus, UniProt P08483). In words: Activity at rat M3 receptor.
The target in data set [6] is Muscarinic acetylcholine receptor M5 (Rattus norvegicus, UniProt P08911). In words: Activity at rat M5 receptor.
Chain of Muscarinic acetylcholine receptor M5 (P08911 whole entry): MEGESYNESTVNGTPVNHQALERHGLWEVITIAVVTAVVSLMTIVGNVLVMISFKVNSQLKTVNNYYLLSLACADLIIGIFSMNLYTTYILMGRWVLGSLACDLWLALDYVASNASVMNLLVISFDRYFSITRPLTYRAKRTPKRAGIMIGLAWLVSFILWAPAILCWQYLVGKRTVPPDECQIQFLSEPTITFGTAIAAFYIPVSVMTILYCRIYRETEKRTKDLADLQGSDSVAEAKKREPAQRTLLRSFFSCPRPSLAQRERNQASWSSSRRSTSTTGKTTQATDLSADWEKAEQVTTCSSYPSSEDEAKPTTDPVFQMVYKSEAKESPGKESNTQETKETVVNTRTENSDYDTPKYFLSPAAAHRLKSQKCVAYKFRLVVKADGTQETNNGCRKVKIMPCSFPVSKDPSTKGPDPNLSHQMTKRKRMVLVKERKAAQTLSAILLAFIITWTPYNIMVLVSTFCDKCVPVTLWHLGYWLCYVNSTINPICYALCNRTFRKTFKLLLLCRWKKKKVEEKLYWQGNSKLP
A further data set deals with CYP3A4 (Homo sapiens, UniProt P08684). Description: Induction of CYP3A4 in cryopreserved human hepatocytes measured after 48 hrs. It is filed as ADME, cell-based. Summed up:
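Cryopreserved human hepatocytes incubated for 48 hr, with enzyme activity as read-out. Induction expressed as EC50 and Emax.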

Data set [7] can be described thus: Drug metabolism in cynomolgus monkey cryopreserved hepatocytes assessed as metabolite M1 formation. It is filed as ADME, cell-based, Macaca fascicularis, Hepatocyte.
The nature of data set [8]: Drug metabolism in human cryopreserved hepatocytes assessed as metabolite M1 formation. It is filed as ADME, cell-based, Hepatocyte.
A short description of data set [9]: Drug metabolism in cynomolgus monkey cryopreserved hepatocytes assessed as metabolite M2 formation. It is filed as ADME, cell-based, Macaca fascicularis, Hepatocyte.
Data set [10] is described as follows: Drug metabolism in dog cryopreserved hepatocytes assessed as metabolite M6 formation. It is filed as ADME, cell-based, Canis lupus familiaris, Hepatocyte.
Data set [11] can be described thus: Drug metabolism in cynomolgus monkey cryopreserved hepatocytes assessed as metabolite M7 formation. It is filed as ADME, cell-based, Macaca fascicularis, Hepatocyte.
The nature of data set [12]: Drug metabolism in human cryopreserved hepatocytes assessed as metabolite M7 formation. It is filed as ADME, cell-based, Hepatocyte.
Data set [13] is described as follows: Drug metabolism in human cryopreserved hepatocytes assessed as metabolite M8 formation. It is filed as ADME, cell-based, Hepatocyte.
Data set [14] is described as follows: Unbound plasma concentration in rat. It is filed as ADME, cell-free.

Chain of CYP3A4 (P08684 whole entry): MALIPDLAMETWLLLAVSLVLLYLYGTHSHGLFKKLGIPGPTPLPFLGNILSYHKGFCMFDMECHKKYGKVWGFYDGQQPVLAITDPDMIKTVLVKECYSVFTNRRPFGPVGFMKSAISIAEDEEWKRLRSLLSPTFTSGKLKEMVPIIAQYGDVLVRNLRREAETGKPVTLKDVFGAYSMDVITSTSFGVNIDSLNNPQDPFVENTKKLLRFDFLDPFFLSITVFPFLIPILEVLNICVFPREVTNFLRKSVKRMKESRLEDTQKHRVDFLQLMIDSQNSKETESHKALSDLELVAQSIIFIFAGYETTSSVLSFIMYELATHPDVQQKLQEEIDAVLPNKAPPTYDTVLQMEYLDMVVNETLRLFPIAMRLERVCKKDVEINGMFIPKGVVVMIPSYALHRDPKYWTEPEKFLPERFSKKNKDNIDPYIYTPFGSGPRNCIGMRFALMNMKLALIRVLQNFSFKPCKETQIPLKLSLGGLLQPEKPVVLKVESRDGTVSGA
Chain of Muscarinic acetylcholine receptor M3 (Rattus norvegicus, UniProt P08483) (P08483 whole entry): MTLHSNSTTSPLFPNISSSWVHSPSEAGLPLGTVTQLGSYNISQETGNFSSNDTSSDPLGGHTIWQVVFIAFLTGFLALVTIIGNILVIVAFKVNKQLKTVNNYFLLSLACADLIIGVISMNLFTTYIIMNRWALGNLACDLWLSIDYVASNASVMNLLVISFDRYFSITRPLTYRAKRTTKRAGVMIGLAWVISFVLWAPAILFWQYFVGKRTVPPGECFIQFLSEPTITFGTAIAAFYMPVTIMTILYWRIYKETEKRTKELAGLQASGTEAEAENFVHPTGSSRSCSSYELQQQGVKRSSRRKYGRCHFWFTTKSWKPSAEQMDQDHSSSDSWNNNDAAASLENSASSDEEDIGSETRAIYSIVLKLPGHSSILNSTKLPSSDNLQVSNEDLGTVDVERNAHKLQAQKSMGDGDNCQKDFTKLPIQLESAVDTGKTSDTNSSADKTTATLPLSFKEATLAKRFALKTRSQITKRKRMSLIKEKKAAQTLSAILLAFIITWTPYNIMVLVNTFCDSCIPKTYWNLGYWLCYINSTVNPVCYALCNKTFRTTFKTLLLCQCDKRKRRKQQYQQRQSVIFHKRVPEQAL

Take `Cc1nnc2sc(C(=O)NCc3ccc(-c4cccnc4F)cc3)c(N)c2c1C`: the IC50 (commonly the concentration that gives 50% inhibition) against Cytochrome P450 1A2 amounted to 11 µM. Further, the EC50 is 0.0135 µM in [1] (read-out: EC50); 0.0117 µM in data set [1] (read-out: pEC50 (converted)); 0.111 µM in [2]; greater than 30 µM in [3]; greater than 30 µM in [4]; greater than 30 µM in data set [5]. Also, in [6], the EC50 is greater than 30 µM. Besides, the pEC50 (commonly the EC50 on a negative log10 scale, so that one unit is a factor of ten) in [2] came out at 6.95. The EC50 at 48 h at CYP3A4 is greater than 50 µM. Besides, the Drug metabolism entry in [7], in data set [8], in data set [9], in data set [10], in [11] and in data set [12] was “Metabolite_Detected” each time. In addition, in data set [13], the Drug metabolism entry is “Metabolite_Detected”. Further, the fraction unbound (commonly the share of the substance not bound to proteins or other matrix) in data set [14] was found to be 0.002.
